G6PDH counter: L. mesenteroides G6PDH inhibitors, counter-screen for G6PDH-coupled screening assays, biochemical, Leuconostoc mesenteroides enzyme; glucose-6-phosphate dehydrogenase [Leuconostoc mesenteroides]; Purified L. mesenteroides G6PDH, diaphorase/resazurin coupled fluorescence, 45 min; inhibition, % at 5 µM; 0.12% of 200,000 active; AID 1020, 2008; in the data active = inhibition above about 50%
FLuc stim CS: FLuc activators, initial screening, artefact control for FLuc-dependent activation tests, biochemical, ATPlite luminescence; Luciferin 4-monooxygenase (Photinus pyralis), P08659; ATPlite luciferase biochemical, 10 min; 0 = ATP-free wells, 1 = DMSO control; 200,000 tested, under 10 active; activation factor at 10 µM; AID 1027, 2008;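 active = luciferase activation factor, scaled between plate controls, of at least 2 with compound at 10 µM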
Target sequence (P08659 whole entry, looked up): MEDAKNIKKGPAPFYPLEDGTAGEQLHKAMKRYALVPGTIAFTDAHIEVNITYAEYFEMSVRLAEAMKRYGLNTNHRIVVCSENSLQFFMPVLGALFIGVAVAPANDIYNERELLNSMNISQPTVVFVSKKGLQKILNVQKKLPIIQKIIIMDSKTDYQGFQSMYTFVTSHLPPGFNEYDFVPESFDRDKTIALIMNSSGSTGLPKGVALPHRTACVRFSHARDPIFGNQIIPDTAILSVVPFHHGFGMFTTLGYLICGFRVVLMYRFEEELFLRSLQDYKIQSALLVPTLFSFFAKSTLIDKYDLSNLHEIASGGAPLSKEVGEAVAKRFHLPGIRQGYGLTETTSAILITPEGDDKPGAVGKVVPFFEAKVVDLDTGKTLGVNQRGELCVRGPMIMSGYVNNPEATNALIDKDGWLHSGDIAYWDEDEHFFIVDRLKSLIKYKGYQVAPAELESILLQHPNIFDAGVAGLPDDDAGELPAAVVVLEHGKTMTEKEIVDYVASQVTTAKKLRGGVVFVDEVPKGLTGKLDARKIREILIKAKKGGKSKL
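Assay system: Luciferase/luciferin detection reagent, cell-free biochemical luciferase assay / Read-out: luciferase activation / Benchmarks: No-ATP low control, compound-free enzyme-plus-ATP high control / Medium: PBS buffer for ATP / Detection: luminescence measurement of luciferase light output / Schedule: 10 min at ambient temperature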
FLuc inh counter: firefly luciferase enzyme inhibitors, primary screen, artefact control for luciferase-based inhibitor screens, biochemical, luminescence, ATPLite. 10 min. inhibition, % at 10 µM. 1.5% of 200,000 active. AID 1006, 2008. Luciferin 4-monooxygenase (Photinus pyralis), P08659;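 active = inhibition above about 50% when tested at 10 µM, limit read from the data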
Diaph act CS: compounds boosting diaphorase resazurin reduction – biochemical, uHTS, resorufin fluorescence, counter-screen for diaphorase-coupled primary assays, primary screen | Diaphorase/resazurin coupled assay, 16 min; active compounds read high; 1 = vehicle wells, 0 = NADH-free wells | activation factor at 20 µM | 0.005% of 190,000 active;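 active = diaphorase activity raised at least twofold by the compound at 20 µM; inactive = activation factor below 2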
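Material: Clostridium kluyveri diaphorase, purified enzyme; Quantity: enzyme 0.07 U/mL final; Medium: HEPES pH 7.4 buffer with MgCl2 and Tween 20; Dosing: single compound dose of 20 µM, 1% DMSO final; Schedule: 16 min reaction at room temperature; Measured by: red resorufin fluorescence at 544/590 nm excitation/emission.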
Diaph inh CS: diaphorase inhibitors and chemical oxidizers, primary screen, counter-screen for diaphorase-coupled primary assays, biochemical, uHTS, resorufin fluorescence; AID 1217, 2008; diaphorase resazurin-to-resorufin fluorescence, NADH, 16 min; bacterial (C. kluyveri) enzyme, not human; 0.69% of 190,000 active; inhibition, % at 20 µM;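 active = primary screen inhibition at 20 µM above a set limit, cut at about 50% in these data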
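Detection: fluorescence of resorufin formed from resazurin, Ex 544/Em 590 nm; test system: Clostridium kluyveri diaphorase enzyme; amount: 0.14 U/mL diaphorase, enzyme working solution; times: 16-min room-temperature incubation before reading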
A number is an active result. Compounds with a hit are over-represented: about 2.3% of the library has one in this group of screens.

Results for O=C(Cc1ccc(Cl)cc1)Nc1ccc(N2CCCC2)cc1 ?
G6PDH counter: inactive; FLuc stim CS: inactive; FLuc inh counter: inactive; Diaph act CS: inactive; Diaph inh CS: inactive

Results for Cc1cc(C)nc(NS(=O)(=O)c2ccc(N3Cc4ccccc4C3=O)cc2)n1 ?
G6PDH counter: inactive; FLuc stim CS: inactive; FLuc inh counter: inactive; Diaph act CS: inactive; Diaph inh CS: inactive

What do the screens show for `COc1cc(CN(C)Cc2ccccc2)cc(OC)c1O`?
G6PDH counter: 51; FLuc stim CS: inactive; FLuc inh counter: inactive; Diaph act CS: inactive; Diaph inh CS: inactive

Results for Cc1cc2ncc(-c3ncc(C(F)(F)F)cc3Cl)cn2n1 ?
G6PDH counter: inactive; FLuc stim CS: inactive; FLuc inh counter: 73; Diaph act CS: inactive; Diaph inh CS: inactive

Results for CCn1c(C)nc2cc(C(=O)OC)ccc21 ?
G6PDH counter: inactive; FLuc stim CS: inactive; FLuc inh counter: inactive

Results for O=[N+]([O-])c1cc2c(cc1C=Nc1ccccc1)OCO2 ?
G6PDH counter: inactive; FLuc stim CS: inactive; FLuc inh counter: inactive; Diaph act CS: inactive; Diaph inh CS: 53

Results for CCCNC(=S)Nc1ccc2nc(-c3ccccn3)c(-c3ccccn3)nc2c1 ?
G6PDH counter: inactive; FLuc stim CS: inactive; FLuc inh counter: inactive; Diaph act CS: inactive; Diaph inh CS: 52.2

Results for COc1ccccc1/C=C\C=N\n1c(-c2ccc(Cl)cc2)n[nH]c1=S ?
G6PDH counter: inactive; FLuc stim CS: inactive; FLuc inh counter: inactive; Diaph act CS: inactive; Diaph inh CS: inactive

Results for CCOc1ncccc1C(=O)OCC(=O)c1cc(C)n(Cc2ccco2)c1C ?
G6PDH counter: inactive; FLuc stim CS: inactive; FLuc inh counter: 67; Diaph act CS: inactive; Diaph inh CS: inactive

What do the screens show for `COc1ccc(CC(=O)Nc2ccc(-c3cn4ccccc4n3)cc2)cc1OC`?
G6PDH counter: inactive; FLuc stim CS: inactive; FLuc inh counter: inactive; Diaph act CS: inactive; Diaph inh CS: inactive

Results for Oc1ccc(-c2csc(-c3cccnc3)n2)c(O)c1 ?
G6PDH counter: inactive; FLuc stim CS: inactive; FLuc inh counter: 53; Diaph act CS: inactive; Diaph inh CS: inactive

What do the screens show for `Cc1ccc2nc(-c3ccc(NC(=O)C4CCCO4)cc3)[nH]c2c1` (configuration not stated)?
G6PDH counter: inactive; FLuc stim CS: inactive; FLuc inh counter: 82; Diaph act CS: inactive; Diaph inh CS: inactive

How did CCOc1cc(/C=C2\N=C(SCC)SC2=O)cc([N+](=O)[O-])c1OC(C)=O do in these assays?
G6PDH counter: inactive; FLuc stim CS: inactive; FLuc inh counter: inactive; Diaph act CS: inactive; Diaph inh CS: 90

What do the screens show for `COc1cccc(C(=O)Nc2ccc(C(F)(F)F)n(C)c2=O)c1`?
G6PDH counter: inactive; FLuc stim CS: inactive; FLuc inh counter: 56; Diaph act CS: inactive; Diaph inh CS: inactive

Results for CCOC(=O)N1CCN(Cc2nc(-c3ccc(C)cc3)no2)CC1 ?
G6PDH counter: inactive; FLuc stim CS: inactive; FLuc inh counter: inactive; Diaph act CS: inactive; Diaph inh CS: inactive

What do the screens show for `Fc1ccc(CN2CCCCCCC2)cc1F`?
G6PDH counter: inactive; FLuc stim CS: inactive; FLuc inh counter: inactive; Diaph act CS: inactive; Diaph inh CS: inactive

How did O=C(O)c1c2c(nc3ccccc13)/C(=C/c1ccc(O)cc1)CC2 do in these assays?
G6PDH counter: inactive; FLuc stim CS: inactive; FLuc inh counter: 96; Diaph act CS: inactive; Diaph inh CS: 69

How did C=CCn1c(C)nc2ccccc2c1=O do in these assays?
G6PDH counter: inactive; FLuc stim CS: inactive; FLuc inh counter: inactive; Diaph act CS: inactive; Diaph inh CS: inactive

How did COC(=O)c1sc2nc3c(c(-c4cccs4)c2c1N)CCCC3 do in these assays?
G6PDH counter: inactive; FLuc stim CS: inactive; FLuc inh counter: inactive; Diaph act CS: inactive; Diaph inh CS: inactive

What do the screens show for `CCCN1C=CC(=C2C(=O)c3ccccc3C2=O)C=C1`?
G6PDH counter: inactive; FLuc stim CS: inactive; FLuc inh counter: 97.1; Diaph act CS: inactive; Diaph inh CS: inactive

How did COc1cc(CNc2ccc(N3CCCC3)cc2)ccc1OCc1ccccc1 do in these assays?
G6PDH counter: inactive; FLuc stim CS: inactive; FLuc inh counter: inactive; Diaph act CS: inactive; Diaph inh CS: inactive

Results for CCOc1ccc(C2CC(c3ccc(F)cc3)n3ncnc3N2)cc1 (configuration not stated) ?
G6PDH counter: inactive; FLuc stim CS: inactive; FLuc inh counter: inactive; Diaph act CS: inactive; Diaph inh CS: inactive

What do the screens show for `C=CCNC(=O)Nc1ccc(Cl)cn1`?
G6PDH counter: inactive; FLuc stim CS: inactive; FLuc inh counter: inactive; Diaph act CS: inactive; Diaph inh CS: inactive

What do the screens show for `N#Cc1ccc(-c2csc(NC(=O)c3ccc(S(=O)(=O)N4CCc5ccccc5C4)cc3)n2)cc1`?
G6PDH counter: inactive; FLuc stim CS: inactive; FLuc inh counter: inactive; Diaph act CS: inactive; Diaph inh CS: inactive

How did CN1C=CC(=C2C(=O)c3ccccc3C2=O)C=C1 do in these assays?
G6PDH counter: inactive; FLuc stim CS: inactive; FLuc inh counter: 75.2; Diaph act CS: inactive; Diaph inh CS: inactive

Results for Cc1ccnc(NC(=O)c2sc3ccccc3c2Cl)c1 ?
G6PDH counter: inactive; FLuc stim CS: inactive; FLuc inh counter: 92; Diaph act CS: inactive; Diaph inh CS: inactive

What do the screens show for `COc1ccc(-n2nc(C(=O)NCC(=O)N3CCN(c4ccccn4)CC3)c3ccccc3c2=O)cc1`?
G6PDH counter: inactive; FLuc stim CS: inactive; FLuc inh counter: 68; Diaph act CS: inactive; Diaph inh CS: inactive

What do the screens show for `CCc1nnc(NC(=O)Cc2cc(OC)c(OC)c(OC)c2)s1`?
G6PDH counter: inactive; FLuc stim CS: inactive; FLuc inh counter: inactive; Diaph act CS: inactive; Diaph inh CS: inactive

Results for COc1ccc2nc(-c3ccco3)c(-c3ccco3)nc2c1 ?
G6PDH counter: inactive; FLuc stim CS: inactive; FLuc inh counter: inactive; Diaph act CS: inactive; Diaph inh CS: 78

Results for Oc1c(C(Nc2nc3ccccc3s2)c2ccco2)ccc2cccnc12 (configuration not stated) ?
G6PDH counter: inactive; FLuc stim CS: inactive; FLuc inh counter: inactive; Diaph act CS: inactive; Diaph inh CS: inactive

How did Nc1[nH]n(-c2ccccc2)c(=O)c1N=Nc1ccc2c(c1)OCCO2 do in these assays?
G6PDH counter: inactive; FLuc stim CS: inactive; FLuc inh counter: 76; Diaph act CS: inactive; Diaph inh CS: inactive

What do the screens show for `COc1cc(NC(c2ccccc2)c2ccccc2)cc(OC)c1OC`?
G6PDH counter: inactive; FLuc stim CS: inactive; FLuc inh counter: inactive; Diaph act CS: inactive; Diaph inh CS: 77

How did CCCCN(C)C(=S)Nc1ccsc1C(=O)OC do in these assays?
G6PDH counter: inactive; FLuc stim CS: inactive; FLuc inh counter: inactive; Diaph act CS: inactive; Diaph inh CS: inactive
